Assay outcomes deposited in PubChem by Johns Hopkins Ion Channel Center.
Sampled rows, rich in hits. Any-hit rate of the full collection: about 3.8%.
KCNQ1 block: inhibitors of human KCNQ1 channel, primary screen, cell-based, thallium flux, high-throughput; B-score at 10 µM; 1.3% of 310,000 active; AID 2642, 2010; Potassium voltage-gated channel subfamily KQT member 1 (Homo sapiens), P51787; CHO-K1 KCNQ1, FluxOR thallium flux fluorescence; stronger effect = higher value;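 active = compounds whose thallium flux B-score, printed positive for inhibition, exceeds three library SD while starting fluorescence stays within three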;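 note: channel opened by potassium depolarization with thallium stimulus after 20 min compound exposure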
KCNK3 block: human KCNK3 channel inhibitors, primary screen, CHO cells, FluxOR thallium flux, B-score; Potassium channel subfamily K member 3 (Homo sapiens), O14649; FluxOR fluorescence; stronger effect = lower value; B-score at 10 µM; 0.84% of 340,000 active; AID 602410, 2012;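 active = B-score under library mean minus 4 SD, starting fluorescence ratio at most library mean plus 5 SD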;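 note: more negative B-score means stronger inhibition of thallium flux through KCNK3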
Target sequence (O14649 whole entry, looked up): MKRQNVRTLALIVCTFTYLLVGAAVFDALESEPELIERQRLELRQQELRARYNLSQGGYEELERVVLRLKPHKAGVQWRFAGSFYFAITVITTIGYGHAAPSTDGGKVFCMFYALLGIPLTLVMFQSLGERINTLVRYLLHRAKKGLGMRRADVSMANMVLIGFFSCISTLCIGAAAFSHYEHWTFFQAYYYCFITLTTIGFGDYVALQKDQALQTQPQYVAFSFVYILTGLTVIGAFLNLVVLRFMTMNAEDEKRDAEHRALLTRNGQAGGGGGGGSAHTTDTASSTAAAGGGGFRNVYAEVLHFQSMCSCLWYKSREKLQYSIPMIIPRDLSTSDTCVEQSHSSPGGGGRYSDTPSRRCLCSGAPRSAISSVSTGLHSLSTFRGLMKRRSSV
hERG protect: hERG rescue from dofetilide block, primary screen, cell-based, CHO-hERG, FluxOR thallium flux, dofetilide IC70. Voltage-gated inwardly rectifying potassium channel KCNH2 (Homo sapiens), Q12809. dofetilide IC70 present. activation (rescue from dofetilide block), less the hit threshold, % at 10 µM. 0.51% of 310,000 active. AID 1511, 2009;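 active = activation above the mean of controls blocked by dofetilide plus 5 SD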;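 note: thallium influx through hERG after potassium depolarization seen as dye fluorescence rise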
KCNK9 block: KCNK9 potassium channel inhibitors, primary screen, HEK293 cells, thallium flux; FluxOR thallium flux fluorescence; stronger effect = lower value; B-score at 10 µM; 1.2% of 310,000 active; AID 488922, 2010;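 active = ratio B-score over 3 SD below the library mean, with starting fluorescence within 5 SD of its mean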;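 note: negative B-score means less thallium flux so channel inhibition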
Kir21 block: inhibitors of mouse Kir2.1 inward-rectifier potassium channel | Inward rectifier potassium channel 2 (Mus musculus), P35561 | HEK293-Kir2.1, FluxOR thallium flux fluorescence; stronger effect = lower value | B-score at 10 µM | 0.85% of 310,000 active | AID 1672, 2009;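 active = fluorescence ratio B-score at or below minus 3 SD of library scores, with starting-brightness B-score within 2 SD, cut at about -4.2 in these data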;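 note: channel flux triggered by added potassium and thallium sulfate stimulus; B-score of peak minus minimum fluorescence over baseline after thallium stimulus; more negative B-score means stronger Kir2.1 block with less thallium influx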
KCNQ1 pot: potentiators or activators of KCNQ1 channel, primary screen, cell-based, thallium flux, high-throughput. Potassium voltage-gated channel subfamily KQT member 1 (Homo sapiens), P51787. CHO-K1 KCNQ1, thallium flux FluxOR fluorescence; stronger effect = higher value. B-score at 10 µM. 0.35% of 310,000 active. AID 2648, 2010;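 active = fluorescence ratio B-score, a plate-corrected score, at least three library SD, with initial intensity B-score within 5 SD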
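Assay system: CHO-K1 cells stably expressing KCNQ1. Medium: assay buffer for compound exposure, DMSO matched across wells. Timing: 37 °C overnight plating, 90-min dark dye load, 20-min compound pretreatment. Signal: kinetic FluxOR fluorescence, 10 s baseline plus 110 s post-stimulus.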
Starred values were filed as active, the others as inactive.

What do the screens show for `O=C(c1nc2n(n1)C(c1ccc(Cl)cc1)C=C(c1ccccc1)N2)N1CCOCC1` (stereo not given)?
KCNQ1 block: inactive; KCNK3 block: inactive; hERG protect: -15; KCNK9 block: -6.8*; Kir21 block: -4.6; KCNQ1 pot: inactive

What do the screens show for `CC(C)(C)c1ccc(CNC(=O)c2ccc3c(c2)NC(=O)CO3)cc1`?
KCNQ1 block: inactive; KCNK3 block: inactive; hERG protect: 3; KCNK9 block: inactive; Kir21 block: 1.1; KCNQ1 pot: inactive

How did O=C(NC(=S)Nc1ccc(Br)cn1)c1cccs1 do in these assays?
KCNQ1 block: inactive; KCNK3 block: inactive; hERG protect: 4; KCNK9 block: inactive; Kir21 block: 0.18; KCNQ1 pot: 13*

What do the screens show for `COc1ccccc1N=c1oc2cc(O)ccc2cc1C(N)=O`?
KCNQ1 block: inactive; KCNK3 block: inactive; hERG protect: -12; KCNK9 block: inactive; Kir21 block: 1.6; KCNQ1 pot: inactive

Results for COc1ccc(CCNCc2cc(C)n(-c3ccc(OC)cc3)c2C)cc1 ?
KCNQ1 block: inactive; KCNK3 block: inactive; hERG protect: -12; KCNK9 block: inactive; Kir21 block: -4.8*; KCNQ1 pot: inactive

What do the screens show for `CC(c1ccccc1)N1CCC(CNC(=S)Nc2cccc(Cl)c2)C1` (stereo not given)?
KCNQ1 block: inactive; KCNK3 block: inactive; hERG protect: -14; KCNK9 block: inactive; Kir21 block: -5.9*; KCNQ1 pot: inactive

How did CC(=O)c1cccc(NC(=O)c2cc(-c3ccncc3)nc3ccccc23)c1 do in these assays?
KCNK3 block: inactive

Results for CSc1ccccc1NC(=O)C1CCN(S(C)(=O)=O)CC1 ?
KCNQ1 block: inactive; KCNK3 block: inactive; hERG protect: -2; KCNK9 block: inactive; Kir21 block: 0.03; KCNQ1 pot: inactive

What do the screens show for `O=C(Cc1cccs1)Nc1cccc(-c2nc3cc4ccccc4cc3[nH]2)c1`?
KCNQ1 block: 9*; KCNK3 block: inactive; hERG protect: -21; KCNK9 block: inactive; Kir21 block: 0.94; KCNQ1 pot: inactive

Results for Cc1c(Cl)cccc1NC(=S)Nc1ccc(S(=O)(=O)Nc2ncccn2)cc1 ?
KCNK3 block: inactive

How did CC(C)(C)c1cc(C(=O)NNC(=O)c2ccc(Cl)cc2)no1 do in these assays?
KCNQ1 block: inactive; KCNK3 block: inactive; hERG protect: 5.7*; KCNK9 block: inactive; Kir21 block: 0.09; KCNQ1 pot: 18*

How did CCN(CC)S(=O)(=O)c1ccc(N2CCN(S(=O)(=O)c3ccccc3)CC2)nc1 do in these assays?
KCNQ1 block: inactive; KCNK3 block: inactive; hERG protect: -12; KCNK9 block: inactive; Kir21 block: -1.6; KCNQ1 pot: inactive

Results for COc1ccc(NC(=O)CN(C)C(=O)CN2C(=O)c3ccc([N+](=O)[O-])cc3C2=O)cc1 ?
KCNQ1 block: inactive; KCNK3 block: inactive; hERG protect: -9; KCNK9 block: inactive; Kir21 block: 1.4; KCNQ1 pot: inactive

How did COC(=O)c1cnn2c(C(F)(F)F)cc(-c3ccccc3)nc12 do in these assays?
KCNQ1 block: inactive; KCNK3 block: inactive; hERG protect: 5.2*; KCNK9 block: inactive; Kir21 block: -0.07; KCNQ1 pot: inactive

How did COc1cc(CC(=O)OCC(=O)NC2CCCCCC2)cc(OC)c1OC do in these assays?
KCNK3 block: inactive

Results for CC1CCCC(C)N1C(=O)CN1C(=O)c2ccccc2S1(=O)=O (stereo not given) ?
KCNK3 block: inactive

What do the screens show for `CCn1c(=S)[nH]c2scc(-c3cccs3)c2c1=O`?
KCNQ1 block: inactive; KCNK3 block: inactive; hERG protect: 100*; KCNK9 block: inactive; Kir21 block: 0.07; KCNQ1 pot: 112*

Results for CCCc1nc2ccc(NC(=O)c3cccs3)cc2c(=O)n1Cc1ccc(Cl)cc1 ?
KCNQ1 block: inactive; KCNK3 block: inactive; hERG protect: -9; KCNK9 block: -6.8*; Kir21 block: 0.78; KCNQ1 pot: inactive

Results for Cc1ccc(C(C)C)c(OCCNCc2ccccc2)c1 ?
KCNQ1 block: inactive; KCNK3 block: inactive; hERG protect: -11; KCNK9 block: inactive; Kir21 block: -8.8*; KCNQ1 pot: inactive

How did Cc1ccc(S(=O)(=O)N(C)C)cc1[N+](=O)[O-] do in these assays?
KCNQ1 block: inactive; KCNK3 block: inactive; hERG protect: -10; KCNK9 block: inactive; Kir21 block: 0.84; KCNQ1 pot: inactive

How did CCCCn1c(SCC(=O)N(C)C2CCS(=O)(=O)C2)nc2cc(S(N)(=O)=O)ccc21 (stereo not given) do in these assays?
KCNQ1 block: inactive; KCNK3 block: inactive; hERG protect: -7; KCNK9 block: inactive; Kir21 block: 0.36; KCNQ1 pot: inactive

How did C[C@@H]1COC(=O)[C@@H](Cc2ccc(F)cc2)CC/C=C\C[C@@H](CC(=O)NCCO)C(=O)N1 do in these assays?
KCNK3 block: inactive

How did COc1ccc(CC(=O)N(Cc2ccccc2)C(C)C)cc1 do in these assays?
KCNQ1 block: inactive; KCNK3 block: inactive; hERG protect: -5; KCNK9 block: inactive; Kir21 block: -4.3*; KCNQ1 pot: inactive

Results for CCC(=O)NCCCCCCNC(=O)CC ?
KCNQ1 block: inactive; KCNK3 block: inactive; hERG protect: 6.9*; KCNK9 block: inactive; Kir21 block: -0.15; KCNQ1 pot: inactive

What do the screens show for `CC1(C)Cc2cccc(C(=O)Nc3ccc(F)cc3F)c2O1`?
KCNQ1 block: inactive; KCNK3 block: inactive; hERG protect: -2; KCNK9 block: inactive; Kir21 block: -2.2; KCNQ1 pot: inactive

How did CC(C)C[C@@H](CN)NC(=O)c1nc[nH]c1C(=O)N[C@@H](C)C(=O)CNC[C@H](C)NC(=O)c1nc[nH]c1C(=O)N[C@@H](CC(=O)O)C(=O)O do in these assays?
KCNK3 block: inactive

How did O=C(Nc1ccccc1C(=O)N1CCCCC1)c1cc(F)c(F)cc1Cl do in these assays?
KCNQ1 block: inactive; KCNK3 block: inactive; hERG protect: -2; KCNK9 block: inactive; Kir21 block: -0.92; KCNQ1 pot: inactive

Results for CCCCC(C(=O)OCC)C(N)Cc1ccc(F)cc1 (stereo not given) ?
KCNQ1 block: inactive; KCNK3 block: inactive; hERG protect: -5; KCNK9 block: inactive; Kir21 block: -4.7*; KCNQ1 pot: inactive
